{
  "source": "ChEMBL document CHEMBL4266059",
  "about": "“Synthesis of Cyanoenone-Modified Diterpenoid Analogs as Novel Bmi-1-Mediated Antitumor Agents” (ACS Med Chem Lett, 2018)",
  "key": {"HCT-116 [1]": {"tested_on": "HCT-116", "experiment": "Effect on total H2A protein expression in human HCT116 cells at 0.5 to 4 uM after 8 hrs by Western blot analysis", "assay_type": "functional, cell-based", "summary_of_the_method": "(§1)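 HCT116 cells treated with test agents at the indicated concentrations for 8 h. Bmi-1, H2A-K119 ubiquitinated H2A (ub-H2A), total H2A and Ring1b detected by Western blot.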"}, "HCT-116 [2]": {"tested_on": "HCT-116", "experiment": "Effect on total Ring1b protein expression in human HCT116 cells at 0.5 to 4 uM after 8 hrs by Western blot analysis", "assay_type": "functional, cell-based", "summary_of_the_method": "as §1"}, "HCT-116 [3]": {"tested_on": "HCT-116", "experiment": "Antiproliferative activity against human HCT116 cells after 72 hrs by SRB assay", "assay_type": "functional, cell-based", "conditions": "HCT-116, 72 h"}, "HCT-116 [4]": {"tested_on": "HCT-116", "experiment": "Inhibition of Bmi1 protein expression in human HCT116 cells after 8 hrs by Western blot analysis", "assay_type": "functional, cell-based"}, "HT-29": {"tested_on": "HT-29", "experiment": "Antiproliferative activity against human HT-29 cells after 72 hrs by SRB assay", "assay_type": "functional, cell-based", "conditions": "HT-29, 72 h"}, "HCT-8": {"tested_on": "HCT-8", "experiment": "Antiproliferative activity against human HCT8 cells after 72 hrs by SRB assay", "assay_type": "functional, cell-based", "conditions": "HCT-8, 72 h"}, "[5]": {"experiment": "Antiproliferative activity against HAF after 72 hrs by SRB assay", "design": "species or system Homo sapiens"}, "[6]": {"experiment": "Selectivity index, ratio of IC50 for HAF to IC50 for human HCT116 cells", "assay_type": "toxicity", "conditions": "HAF cells versus HCT116 cells, read-out: Ratio IC50"}, "[7]": {"experiment": "Selectivity index, ratio of IC50 for HAF to IC50 for human HT-29 cells", "assay_type": "toxicity", "conditions": "HAF cells versus HT-29 cells, read-out: Ratio IC50"}, "[8]": {"experiment": "Selectivity index, ratio of IC50 for HAF to IC50 for human HCT8 cells", "assay_type": "toxicity", "conditions": "HAF cells versus HCT8 cells, read-out: Ratio IC50"}, "[9]": {"target": "T1, Polycomb complex protein BMI-1 (Homo sapiens) (UniProt P35226)", "T1 sequence (whole entry)": "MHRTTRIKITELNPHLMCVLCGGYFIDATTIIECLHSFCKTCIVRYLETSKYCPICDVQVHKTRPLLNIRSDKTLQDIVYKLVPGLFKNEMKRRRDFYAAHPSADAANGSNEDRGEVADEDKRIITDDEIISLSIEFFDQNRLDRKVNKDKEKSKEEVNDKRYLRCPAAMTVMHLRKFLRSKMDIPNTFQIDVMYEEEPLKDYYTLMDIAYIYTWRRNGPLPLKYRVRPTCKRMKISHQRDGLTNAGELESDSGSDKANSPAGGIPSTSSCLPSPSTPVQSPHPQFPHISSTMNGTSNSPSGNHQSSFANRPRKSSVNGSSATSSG", "experiment": "Inhibition of Bmi1 in human HCT116 cells assessed as reduction in H2A-K119Ub level after 8 hrs by Western blot analysis", "assay_type": "cell-based", "summary_of_the_method": "as §1"}, "HCT-116 [10]": {"tested_on": "HCT-116", "experiment": "Antimigratory activity against human HCT116 cells after 24 hrs by crystal violet staining based transwell migration assay", "assay_type": "functional, cell-based", "summary_of_the_method": "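HCT116 cells were tested for migration through a transwell chamber at 0.5 and 1 μM, compared against an untreated (0 μM) control. Significance was assessed versus that control.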"}, "HCT-116 [11]": {"tested_on": "HCT-116", "experiment": "Antimigratory activity against human HCT116 cells at 0.5 uM after 24 hrs by crystal violet staining based transwell migration assay relative to control", "assay_type": "functional", "summary_of_the_method": "(§2)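 HCT116 cells in transwell chambers; migration compared with untreated control (0 μM).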"}, "HCT-116 [12]": {"tested_on": "HCT-116", "experiment": "Antimigratory activity against human HCT116 cells at 1 uM after 24 hrs by crystal violet staining based transwell migration assay relative to control", "assay_type": "functional", "summary_of_the_method": "as §2"}, "HCT-116 [13]": {"tested_on": "HCT-116", "experiment": "Inhibition of colony formation in human HCT116 cells after 7 days by crystal violet staining based assay", "assay_type": "functional, cell-based", "summary_of_the_method": "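HCT116 colony formation assay over a concentration series; read-out was colony number and size.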"}, "HCT-116 [14]": {"tested_on": "HCT-116", "experiment": "Inhibition of cancer stem cell proliferation in human HCT116 cells assessed as decrease in CD133/CD44-positive cell population after 48 hrs by flow cytometry", "assay_type": "functional, cell-based", "summary_of_the_method": "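HCT116 cells, which coexpress CD133 and CD44; the CD133+/CD44+ stem-like population was quantified by flow cytometry after treatment over a concentration series.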"}, "HCT-116 [15]": {"tested_on": "HCT-116", "experiment": "Inhibition of cancer stem cell proliferation in human HCT116 cells assessed as CD133/CD44-positive cell population at 1 uM after 48 hrs by flow cytometry (reference value: 85.1 to 86.6%)", "assay_type": "functional", "design": "scale not given: the % may be the effect or the level left"}, "HCT-116 [16]": {"tested_on": "HCT-116", "experiment": "Induction of apoptosis in human HCT116 cells at 1 uM after 48 hrs by Annexin V/propidium iodide staining based flow cytometry relative to control", "assay_type": "functional"}, "HCT-116 [17]": {"tested_on": "HCT-116", "experiment": "Induction of apoptosis in human HCT116 cells after 48 hrs by Annexin V/propidium iodide staining based flow cytometry", "assay_type": "functional, cell-based", "summary_of_the_method": "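HCT116 cells treated for 48 h; apoptosis scored by flow cytometry as early and late apoptotic fractions, compared with untreated controls.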"}, "HCT-116 [18]": {"tested_on": "HCT-116", "experiment": "Antitumor activity against human HCT116 cells xenografted in nude mouse assessed as tumor growth inhibition at 5 mg/kg/day, ip for 18 days", "assay_type": "functional, organism-based", "summary_of_the_method": "(§3)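 HCT116 subcutaneous xenografts in nude mice; mice randomized into groups of n = 6 and given vehicle (DMSO), test article or reference intraperitoneally daily for 18 days, then sacrificed. End points were excised tumor weight and volume, body weight, histology of heart, liver, spleen, lung and kidney, and immunohistochemistry of tumors for Ki67 and Bmi-1.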"}, "Mus musculus [19]": {"tested_on": "Mus musculus", "experiment": "Toxicity in nude mouse xenografted with human HCT116 cells assessed as change in body weight at 5 to 10 mg/kg/day, ip for 18 days", "assay_type": "organism-based", "conditions": "in vivo, 432 h", "summary_of_the_method": "as §3"}, "Mus musculus [20]": {"tested_on": "Mus musculus", "experiment": "Toxicity in nude mouse xenografted with human HCT116 cells assessed as abnormality in heart at 5 to 10 mg/kg/day, ip for 18 days by hematoxylin and eosin staining based microscopic analysis", "assay_type": "organism-based", "conditions": "in vivo, 432 h", "summary_of_the_method": "as §3"}, "Mus musculus [21]": {"tested_on": "Mus musculus", "experiment": "Toxicity in nude mouse xenografted with human HCT116 cells assessed as abnormality in liver at 5 to 10 mg/kg/day, ip for 18 days by hematoxylin and eosin staining based microscopic analysis", "assay_type": "organism-based", "conditions": "in vivo, 432 h", "summary_of_the_method": "as §3"}, "Mus musculus [22]": {"tested_on": "Mus musculus", "experiment": "Toxicity in nude mouse xenografted with human HCT116 cells assessed as abnormality in spleen at 5 to 10 mg/kg/day, ip for 18 days by hematoxylin and eosin staining based microscopic analysis", "assay_type": "organism-based", "conditions": "in vivo, 432 h", "summary_of_the_method": "as §3"}, "Mus musculus [23]": {"tested_on": "Mus musculus", "experiment": "Toxicity in nude mouse xenografted with human HCT116 cells assessed as abnormality in lung at 5 to 10 mg/kg/day, ip for 18 days by hematoxylin and eosin staining based microscopic analysis", "assay_type": "organism-based", "conditions": "in vivo, 432 h", "summary_of_the_method": "as §3"}, "Mus musculus [24]": {"tested_on": "Mus musculus", "experiment": "Toxicity in nude mouse xenografted with human HCT116 cells assessed as abnormality in kidney at 5 to 10 mg/kg/day, ip for 18 days by hematoxylin and eosin staining based microscopic analysis", "assay_type": "organism-based", "conditions": "in vivo, 432 h", "summary_of_the_method": "as §3"}, "HCT-116 [25]": {"tested_on": "HCT-116", "experiment": "Antitumor activity against human HCT116 cells xenografted in nude mouse assessed as reduction in Ki67 expression in tumor at 5 to 10 mg/kg/day, ip for 18 days by IHC analysis", "assay_type": "functional, organism-based", "summary_of_the_method": "as §3"}, "Mus musculus [26]": {"tested_on": "Mus musculus", "experiment": "Decrease in Bmi1 expression in tumors of nude mouse xenografted with human HCT116 cells at 5 to 10 mg/kg/day, ip for 18 days by IHC analysis", "assay_type": "functional, organism-based", "summary_of_the_method": "as §3"}},
  "note": "The source made the active and inactive calls. The rule behind the calls is not given here.",
  "data": [
    {"smiles": "COc1cc2c(cc1C(=O)Nc1ccccc1OC(F)(F)F)CC[C@H]1C(C)(C)C(=O)C(C#N)=C[C@]21C", "values": [
      {"measurement": "Activity", "setting": "HCT-116 [1]", "value": "inactive"},
      {"measurement": "Activity", "setting": "HCT-116 [2]", "value": "inactive"},
      {"measurement": "IC50", "setting": "HCT-116 [3]", "value": 250, "unit": "nM"},
      {"measurement": "inhibition", "setting": "HCT-116 [4]", "value": "Dose-dependent effect"},
      {"measurement": "IC50", "setting": "HCT-116 [4]; HCT-116, 8 h", "value": 830, "unit": "nM"},
      {"measurement": "IC50", "setting": "HT-29", "value": 450, "unit": "nM"},
      {"measurement": "IC50", "setting": "HCT-8", "value": 360, "unit": "nM"},
      {"measurement": "IC50", "setting": "[5]", "value": 3280, "unit": "nM"},
      {"measurement": "selectivity ratio", "setting": "[6]", "value": "7.3 to 13.1"},
      {"measurement": "selectivity ratio", "setting": "[7]", "value": "7.3 to 13.1"},
      {"measurement": "selectivity ratio", "setting": "[8]", "value": "7.3 to 13.1"},
      {"measurement": "inhibition", "setting": "[9]", "value": "Dose-dependent effect"},
      {"measurement": "Activity", "setting": "HCT-116 [10]", "value": "Dose-dependent effect"},
      {"measurement": "Activity", "setting": "HCT-116 [11]", "value": 30, "unit": "%"},
      {"measurement": "Activity", "setting": "HCT-116 [12]", "value": 70, "unit": "%"},
      {"measurement": "inhibition", "setting": "HCT-116 [13]", "value": "Dose-dependent effect"},
      {"measurement": "inhibition", "setting": "HCT-116 [14]", "value": "Dose-dependent effect"},
      {"measurement": "Activity", "setting": "HCT-116 [15]", "value": 56.1, "unit": "%"},
      {"measurement": "Activity", "setting": "HCT-116 [16]", "value": 20.29, "unit": "%"},
      {"measurement": "Activity", "setting": "HCT-116 [17]", "value": "Dose-dependent effect"},
      {"measurement": "TGI", "setting": "HCT-116 [18]", "value": "Active"},
      {"measurement": "Activity", "setting": "Mus musculus [19]", "value": "Non-Toxic"},
      {"measurement": "Activity", "setting": "Mus musculus [20]", "value": "Non-Toxic"},
      {"measurement": "Activity", "setting": "Mus musculus [21]", "value": "Non-Toxic"},
      {"measurement": "Activity", "setting": "Mus musculus [22]", "value": "Non-Toxic"},
      {"measurement": "Activity", "setting": "Mus musculus [23]", "value": "Non-Toxic"},
      {"measurement": "Activity", "setting": "Mus musculus [24]", "value": "Non-Toxic"},
      {"measurement": "Activity", "setting": "HCT-116 [25]", "value": "Active"},
      {"measurement": "Activity", "setting": "Mus musculus [26]", "value": "Active"}
    ]}
  ]
}
